# Screens (PubChem)
# An excerpt weighted towards active compounds, which were near 2.3% of everything screened.
# PAFAH2 FP inh – inhibitors of human PAFAH2 | Q99487 | recombinant PAFAH2, FP-rhodamine activity probe, fluorescence polarization | inhibition, % at 3.39 µM | 340,000 compounds, 0.99% hits;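 active = inhibition above the mean over all tested compounds plus 3 SD, cut at about 30% in these data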;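 note: inhibitors block probe labeling of enzyme so polarization drops; 0% = enzyme with DMSO and 100% = wells lacking PAFAH2 protein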
# Apaf1 inhib – human Apaf-1 inhibition. O14727. reconstituted apoptosome caspase-3 activity, DEVD-Rh110 fluorescence. 330,000 compounds, 0.71% hits. inhibition, % at 20 µM; active = inhibition of at least 40% at 20 µM;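 note: plate controls were DMSO wells for no effect and DEVD-CHO caspase inhibitor wells for full effect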
#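 Material: reconstituted apoptosome with Apaf-1, cytochrome c, caspase-9, procaspase-3, dATP / Buffer or medium: pH 7.5 Hepes buffer with CHAPS, BSA, DTT / Also added: cytochrome c with DEVD-Rh110 / Schedule: compound with Apaf-1, dATP, procaspase-3 30 min, then 50 min reaction, room temperature / Technique: rhodamine 110 fluorescence at Ex 480/Em 540 nm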
# TDP2 absorb – TDP2 (human) inhibition, absorbance primary screen | recombinant TDP2, T5PNP hydrolysis, p-nitrophenol absorbance 415 nm | inhibition, % at 12.8 µM | 370,000 compounds, 0.34% hits | AID 720702;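 active = inhibition above the mean of all tested compounds plus 3 SD, set per campaign, cut at about 25% in these data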;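 note: 0% = DMSO with enzyme and 100% = buffer with substrate but no TDP2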
#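 Incubation: 2 h at 37 °C; Test system: recombinant human TDP2; Quantity: enzyme 120 nM; Read-out basis: percent inhibition; Medium: 50 mM Tris-HCl pH 7.5 with Mg2+, KCl, DTT, BSA; Repeats: single replicate; Compound: 12.8 µM single point, 1% DMSO; Signal: epi absorbance; Reagent: 5 mM T5PNP chromogenic substrate; Benchmarks: no-enzyme high, DMSO-plus-enzyme low.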
# PAFAH1B3 FP inh – inhibitors of human PAFAH1B3. AID 492972. inhibition, % at 3.39 µM. Q15102. recombinant PAFAH1B3, FP-rhodamine probe, fluorescence polarization. 340,000 compounds, 0.28% hits;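 active = inhibition above the screen-wide average of all tested compounds plus 3 SD, cut at about 25% in these data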;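 note: 0% = enzyme with DMSO only and 100% = wells lacking PAFAH1B3 protein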
# Target sequence (Q15102 whole entry, looked up): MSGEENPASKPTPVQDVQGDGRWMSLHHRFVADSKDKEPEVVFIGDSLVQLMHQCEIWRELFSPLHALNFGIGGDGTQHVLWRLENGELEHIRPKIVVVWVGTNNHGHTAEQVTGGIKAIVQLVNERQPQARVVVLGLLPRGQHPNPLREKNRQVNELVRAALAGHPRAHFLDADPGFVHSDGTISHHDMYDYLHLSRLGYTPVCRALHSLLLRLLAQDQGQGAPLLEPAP
# PAFAH1B2 FP inh – blocks human PAF acetylhydrolase 1b catalytic subunit 2; P68402; 340,000 compounds, 1.2% hits; inhibition, % at 3.39 µM; recombinant PAFAH1B2, FP-rhodamine activity probe, fluorescence polarization; AID 492953;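 active = inhibition above the mean of all tested compounds plus 3 SD, cut at about 24% in these data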;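 note: 0% = enzyme with DMSO and 100% = wells lacking PAFAH1B2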
# Target sequence (P68402 whole entry, looked up): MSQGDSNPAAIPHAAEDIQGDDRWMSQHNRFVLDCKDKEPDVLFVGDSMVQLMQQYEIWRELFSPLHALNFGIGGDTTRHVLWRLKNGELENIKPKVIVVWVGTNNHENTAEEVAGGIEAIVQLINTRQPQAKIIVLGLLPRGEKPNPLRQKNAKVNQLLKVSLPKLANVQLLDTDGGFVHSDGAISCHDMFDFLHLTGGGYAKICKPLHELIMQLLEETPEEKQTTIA
# Active calls of the source: *; x = no result given.
SMILES,PAFAH2 FP inh,Apaf1 inhib,TDP2 absorb,PAFAH1B3 FP inh,PAFAH1B2 FP inh
O=C(NCCC1=CCCCC1)C1CCCN(S(=O)(=O)c2cnc[nH]2)C1 (stereo not drawn),1,-8,5,0,26*
CCN=C1NC(c2ccc(C(F)(F)F)cc2)C(C(=O)OC)=C(C)N1Cc1cccc(C(F)(F)F)c1 (stereo not drawn),x,x,-9,x,x
NC(=O)CCN(C(=O)c1cccc(S(=O)(=O)N2CCc3ccccc32)c1)c1ccccc1,-3,-1,3,4,27*
Cc1nn(Cc2ccccc2)c(Cl)c1C(=O)OCc1nnc(-c2ccc(Cl)cc2)o1,17,12,8,-2,0
C[C@H](CO)N1C[C@H](C)[C@@H](CN(C)C(=O)Nc2ccc3c(c2)OCO3)Oc2c(NC(=O)Nc3ccc(C(F)(F)F)cc3)cccc2C1=O,-9,15,-2,3,28*
CC1CCCC(C)N1C(=O)CSc1nc(N)c(-c2ccccc2)c(=O)[nH]1 (stereo not drawn),0,-17,14,5,25*
Cc1ccc(S(=O)(=O)N2[C@@H](c3ccc(C(C)(C)C)cc3)C(C(=O)O)=CC[C@H]2c2ccc(Cl)c(Cl)c2)cc1,-6,27,0,-8,76*
ONc1cccnc1-n1nc(C(F)(F)F)cc1C(F)(F)F,x,47*,x,x,x
CC1(C)Cc2ccccc2C2=C(C(=O)N3CCCCCC3)C(=O)C(=O)N21,1,-3,-1,0,61*
C#CCOCCOCCOCCNc1nc(N2CCN(C(=O)CCCCCCCCCCNC(=O)[C@H](CCC(=O)O)n3cc(CCCCCN)nn3)CC2)nc(N2CCN(C(=O)CCCCCCCCCCNC(=O)[C@@H]([C@H](C)O)n3cc(C)nn3)CC2)n1,2,51*,x,-3,6
CC1CCCCC1NC(=O)COC(=O)C12CC3CC(CC(Cl)(C3)C1)C2 (stereo not drawn),62*,-7,9,8,35*
CCCCCn1nnnc1C1(C)CSCC(=O)N1Cc1ccco1 (stereo not drawn),x,x,-5,x,x
COc1cccc([C@@H]2CC=C(C(=O)O)[C@H](c3ccc(C)cc3)N2S(=O)(=O)c2ccc(C)cc2)c1,-9,3,-1,4,27*
COc1cccc(/C=C/C(=O)OCC(=O)Nc2ccc(Cl)cn2)c1,32*,14,x,-4,5
C[C@H]1[C@@H](OC(=O)NCc2ccccc2Cl)CC[C@@]23CCCN2C(=O)CCC[C@@H]13,x,x,7,x,x
Cc1ccc(C(=O)NCCN2C3=NC[C@@H](Cc4ccccc4)N3C[C@H]2Cc2ccc(O)cc2)cc1Br,-4,32,-1,4,5
CC1=C[C@@H]2[C@H]3C(=O)N(Cc4ccccc4)C(=O)[C@H]3[C@@H]1[C@@H]1O[C@@]3(C(=O)N(C)c4ccccc43)C3=C(CCCC3=O)N21,x,x,1,x,x
Cc1ccc(SCC(=O)OCC(=O)NCCc2ccccc2)cc1,4,2,4,9,50*
CCOc1cc(/C=C2/C(=N)N3N=C(CC)SC3=NC2=O)ccc1OC(=O)c1ccco1,-3,8,9,1,-2
CC(C)(c1ccc(O)c([N+](=O)[O-])c1)c1ccc(O)c([N+](=O)[O-])c1,1,x,8,1,26*
O=C(NCc1ccccc1Cl)C1CCCN(c2nc3ccccc3o2)C1 (stereo not drawn),x,x,-4,x,x
Nc1cc(N2CCCC2)c(Cl)cc1[N+](=O)[O-],-3,43*,-9,5,-2
CC(=O)NNC(=O)CCC(=O)Nc1ccccc1,-2,-22,-1,10,-5
CC(C)(C)OC(=O)N1CCC(N[C@@H](Cc2ccccc2)C(=O)NCCc2c[nH]c3ccccc23)(C(=O)NC2CCCCC2)CC1,x,x,-13,x,x
Cc1cccc2c(N=NC(=O)c3ccc(NS(=O)(=O)c4cccs4)cc3)c(O)[nH]c12,21,-4,-1,24,39*
SMILES,PAFAH2 FP inh,Apaf1 inhib,TDP2 absorb,PAFAH1B3 FP inh,PAFAH1B2 FP inh
Cc1ccc2c(c1)C1CS(=O)(=O)N(Cc3ccccc3)C(=O)N1C2 (stereo not drawn),x,x,-4,x,x
COc1ccc(-c2noc(CCC(=O)N3CCN(c4ccc(C(F)(F)F)cc4)CC3)n2)cc1,-5,17,-1,9,3
CCC(C)NC(=O)CNc1nnnn1-c1ccccc1 (stereo not drawn),x,x,-3,x,x
OCCNC(=S)Nc1ccc(Cl)c(Cl)c1,3,11,-2,10,2
O=C(N/N=C/c1ccc(F)cc1)c1ccccc1,4,-2,3,8,8
Nc1ccc(O)cc1C(=O)OCC(=O)C12CC3CC(CC(C3)C1)C2,86*,3,0,-6,16
C=CCC12C=C(OC)C(=O)C(C1=O)C1c3ccccc3CC12 (stereo not drawn),x,x,1,x,x
CC(C)C[C@@H]1COc2cc(N3CCCC3)ccc2S(=O)(=O)N1,x,x,0,x,x
COc1cc(NC(=O)c2cc(OC)c(OC)c(OC)c2)c2ncccc2c1,-2,x,15,10,27*
